# What was measured:
# [1] = molecular target: T1, Tyrosine-protein phosphatase non-receptor type 1 (Homo sapiens) (UniProt P18031); assay: Inhibition of GST-tagged human recombinant PTB1B using pNPP as substrate at 20 ug/ml after 3 mins
# T1 sequence (whole entry): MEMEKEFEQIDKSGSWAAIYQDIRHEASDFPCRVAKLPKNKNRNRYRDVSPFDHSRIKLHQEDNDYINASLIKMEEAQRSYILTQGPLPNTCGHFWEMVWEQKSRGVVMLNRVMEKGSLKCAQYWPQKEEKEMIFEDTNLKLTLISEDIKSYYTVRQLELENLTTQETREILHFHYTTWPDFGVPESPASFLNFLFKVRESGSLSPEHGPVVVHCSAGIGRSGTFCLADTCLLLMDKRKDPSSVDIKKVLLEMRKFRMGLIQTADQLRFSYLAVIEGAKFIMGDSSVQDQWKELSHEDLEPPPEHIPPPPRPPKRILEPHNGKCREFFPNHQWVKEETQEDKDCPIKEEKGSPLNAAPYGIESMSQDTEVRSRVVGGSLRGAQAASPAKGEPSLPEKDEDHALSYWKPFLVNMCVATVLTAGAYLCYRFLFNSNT
# [2] = molecular target: T2, Tyrosine-protein phosphatase non-receptor type 1 (Homo sapiens, UniProt P18031); assay: Inhibition of GST-tagged human recombinant PTB1B using pNPP as substrate after 3 mins
# T2 sequence (P18031 whole entry): T1 sequence (whole entry)
# [3] = molecular target: T1, Tyrosine-protein phosphatase non-receptor type 1 (Homo sapiens); assay: Inhibition of GST-tagged human recombinant PTB1B using pNPP as substrate at 5 ug/ml after 3 mins
# Mus musculus [4] = assay: Antidyslipidemic activity in C57BL/Ks db/db mouse assessed as reduction of total cholesterol level at 50 mg/kg, po after 6 weeks (reference value: 9.2 +/- 1.2 mmol/L); assay type: functional
# Mus musculus [5] = assay: Antihyperglycemic activity in C57BL/Ks db/db mouse assessed as reduction of glycosylated hemoglobin level using HbA1c reagent at 50 mg/kg, po after 2 to 6 weeks relative to control; assay type: functional; design: scale not given: the % may be the effect or the level left
# Summary of the method: (§1)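 HbA1c measured in C57BL/Ks db/db mice (n = 8 per group, 10 weeks old at start). Mice received oral doses suspended in 0.5% sodium carboxymethyl cellulose for six weeks, alongside a vehicle-treated model group. Results given as mean ± SD, compared against the model group.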
# Mus musculus [6] = assay: Antidyslipidemic activity in C57BL/Ks db/db mouse assessed as reduction of triacylglycerol level at 50 mg/kg, po after 6 weeks (reference value: 1.56 +/- 0.17 mmol/L); assay type: functional
# Mus musculus [7] = assay: Antidyslipidemic activity in C57BL/Ks db/db mouse assessed as reduction of total cholesterol level at 50 mg/kg, po after 2 weeks (reference value: 9.8 +/- 0.7 mmol/L); assay type: functional
# Mus musculus [8] = assay: Antidyslipidemic activity in C57BL/Ks db/db mouse assessed as reduction of triacylglycerol level at 50 mg/kg, po after 2 weeks (reference value: 1.24 +/- 0.12 mmol/L); assay type: functional
# Mus musculus [9] = assay: Antihyperglycemic activity in C57BL/Ks db/db mouse assessed as reduction of plasma glucose level at 50 mg/kg, po after 2 to 6 weeks by glucometer relative to control; assay type: functional; design: scale not given: the % may be the effect or the level left
# Summary of the method: (§2)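 db/db mice (C57BL/Ks, 10 weeks old, n = 8 per group) given compound orally in 0.5% sodium carboxymethyl cellulose for six weeks, with a vehicle model group. Postprandial blood glucose read weekly by glucometer. Baseline, 2-week and 6-week values given as mean ± SD. Percent decrease reported at 6 weeks, with statistics against the model group.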
# [10] = molecular target: Tyrosine-protein phosphatase non-receptor type 6 (Homo sapiens, UniProt P29350); assay: Inhibition of SHP1 using OMFP as substrate after 3 mins
# Tyrosine-protein phosphatase non-receptor type 6, sequence (P29350 whole entry): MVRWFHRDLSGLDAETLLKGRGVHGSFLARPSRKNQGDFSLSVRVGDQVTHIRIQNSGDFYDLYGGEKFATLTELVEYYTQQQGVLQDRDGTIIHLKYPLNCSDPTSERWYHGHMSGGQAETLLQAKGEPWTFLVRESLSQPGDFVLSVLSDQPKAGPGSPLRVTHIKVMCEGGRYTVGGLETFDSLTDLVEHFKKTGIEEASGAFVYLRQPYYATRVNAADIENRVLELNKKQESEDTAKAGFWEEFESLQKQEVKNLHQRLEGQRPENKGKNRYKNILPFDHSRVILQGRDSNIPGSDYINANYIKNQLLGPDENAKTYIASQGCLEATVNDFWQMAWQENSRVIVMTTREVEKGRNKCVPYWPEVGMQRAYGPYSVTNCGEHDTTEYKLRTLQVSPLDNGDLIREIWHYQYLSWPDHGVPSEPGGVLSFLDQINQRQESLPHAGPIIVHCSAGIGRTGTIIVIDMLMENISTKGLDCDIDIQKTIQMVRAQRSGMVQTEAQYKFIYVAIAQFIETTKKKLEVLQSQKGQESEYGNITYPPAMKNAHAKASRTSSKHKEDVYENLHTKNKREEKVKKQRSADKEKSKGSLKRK
# Summary of the method: (§3)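 Selectivity assays run in the same system as PTP1B. Enzyme and inhibitor preincubated 3 min at 4 °C, then the reaction started by adding substrate. OMFP used as substrate for SHP1, SHP2 and LAR. IC50 derived by Hill-equation fit of percent inhibition against inhibitor concentration.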
# Mus musculus [11] = assay: Antihyperglycemic activity in C57BL/Ks db/db mouse assessed as reduction of plasma glucose level at 25 mg/kg, po after 2 to 6 weeks by glucometer relative to control; assay type: functional; design: scale not given: the % may be the effect or the level left; summary of the method: as §2
# Mus musculus [12] = assay: Toxicity in C57BL/Ks db/db mouse at 25 to 50 mg/kg, po after 2 to 6 weeks; assay type: organism-based; design: route oral; conditions: in vivo
# Mus musculus [13] = assay: Antidyslipidemic activity in C57BL/Ks db/db mouse assessed as reduction of total cholesterol level at 25 mg/kg, po after 6 weeks (reference value: 9.2 +/- 1.2 mmol/L); assay type: functional
# Mus musculus [14] = assay: Antidyslipidemic activity in C57BL/Ks db/db mouse assessed as reduction of triacylglycerol level at 25 mg/kg, po after 2 weeks (reference value: 1.24 +/- 0.12 mmol/L); assay type: functional
# Homo sapiens [15] = species: Homo sapiens; assay: Selectivity ratio of IC50 for SHP2 to IC50 for GST-tagged human recombinant PTB1B
# [16] = molecular target: Receptor-type tyrosine-protein phosphatase F (Homo sapiens, UniProt P10586); assay: Inhibition of LAR using OMFP as substrate after 3 mins; summary of the method: as §3
# Receptor-type tyrosine-protein phosphatase F, sequence (P10586 whole entry): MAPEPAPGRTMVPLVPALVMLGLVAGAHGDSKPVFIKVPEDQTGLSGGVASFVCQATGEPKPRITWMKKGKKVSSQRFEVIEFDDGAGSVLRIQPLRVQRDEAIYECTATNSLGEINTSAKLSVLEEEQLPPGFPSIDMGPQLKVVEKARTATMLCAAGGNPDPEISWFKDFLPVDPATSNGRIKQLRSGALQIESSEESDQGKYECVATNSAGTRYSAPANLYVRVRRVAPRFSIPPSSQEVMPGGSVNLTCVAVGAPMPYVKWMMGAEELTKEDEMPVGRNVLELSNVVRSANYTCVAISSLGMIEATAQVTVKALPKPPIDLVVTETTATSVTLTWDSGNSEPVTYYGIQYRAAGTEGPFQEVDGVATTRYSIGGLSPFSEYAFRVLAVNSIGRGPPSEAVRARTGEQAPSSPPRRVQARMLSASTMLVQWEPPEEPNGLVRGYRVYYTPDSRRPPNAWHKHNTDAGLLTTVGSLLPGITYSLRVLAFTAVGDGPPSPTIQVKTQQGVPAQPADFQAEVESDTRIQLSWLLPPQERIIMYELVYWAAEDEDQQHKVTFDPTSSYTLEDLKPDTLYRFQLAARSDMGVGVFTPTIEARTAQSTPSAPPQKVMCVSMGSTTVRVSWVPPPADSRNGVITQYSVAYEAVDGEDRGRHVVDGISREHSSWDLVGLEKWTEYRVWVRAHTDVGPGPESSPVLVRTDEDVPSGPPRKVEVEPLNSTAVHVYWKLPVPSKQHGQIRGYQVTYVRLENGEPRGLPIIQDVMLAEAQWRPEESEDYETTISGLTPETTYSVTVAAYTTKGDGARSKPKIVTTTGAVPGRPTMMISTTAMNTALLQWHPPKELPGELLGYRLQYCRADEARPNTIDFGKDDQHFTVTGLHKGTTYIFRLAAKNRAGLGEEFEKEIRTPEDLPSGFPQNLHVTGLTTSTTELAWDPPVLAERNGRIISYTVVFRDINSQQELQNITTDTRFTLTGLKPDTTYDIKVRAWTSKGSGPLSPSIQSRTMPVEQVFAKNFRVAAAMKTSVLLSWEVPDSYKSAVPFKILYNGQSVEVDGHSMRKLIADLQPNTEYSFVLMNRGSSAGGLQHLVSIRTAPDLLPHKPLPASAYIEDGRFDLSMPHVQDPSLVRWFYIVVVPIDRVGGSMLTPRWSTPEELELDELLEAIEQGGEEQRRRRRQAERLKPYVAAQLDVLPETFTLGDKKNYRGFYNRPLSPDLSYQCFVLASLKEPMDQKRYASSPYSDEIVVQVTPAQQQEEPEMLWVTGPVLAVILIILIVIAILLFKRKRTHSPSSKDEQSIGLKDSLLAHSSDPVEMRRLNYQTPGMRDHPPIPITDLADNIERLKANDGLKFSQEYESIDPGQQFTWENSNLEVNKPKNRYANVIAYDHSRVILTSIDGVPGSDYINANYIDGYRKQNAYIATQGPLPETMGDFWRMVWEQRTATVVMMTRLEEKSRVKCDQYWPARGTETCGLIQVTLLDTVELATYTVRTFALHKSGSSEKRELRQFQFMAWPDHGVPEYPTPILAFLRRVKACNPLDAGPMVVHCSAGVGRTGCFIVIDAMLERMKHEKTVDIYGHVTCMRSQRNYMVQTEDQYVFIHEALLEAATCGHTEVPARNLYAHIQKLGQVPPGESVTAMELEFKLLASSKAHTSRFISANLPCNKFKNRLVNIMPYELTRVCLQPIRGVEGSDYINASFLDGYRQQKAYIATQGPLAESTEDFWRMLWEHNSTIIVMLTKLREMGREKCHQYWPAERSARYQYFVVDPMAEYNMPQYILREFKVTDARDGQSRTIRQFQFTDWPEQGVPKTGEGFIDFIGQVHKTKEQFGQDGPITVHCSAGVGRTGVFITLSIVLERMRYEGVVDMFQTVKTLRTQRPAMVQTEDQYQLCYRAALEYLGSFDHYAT
# Homo sapiens [17] = species: Homo sapiens; assay: Selectivity ratio of IC50 for TCPTP to IC50 for GST-tagged human recombinant PTB1B
# Homo sapiens [18] = species: Homo sapiens; assay: Selectivity ratio of IC50 for SHP1 to IC50 for GST-tagged human recombinant PTB1B
# [19] = molecular target: T3, Tyrosine-protein phosphatase non-receptor type 11 (Homo sapiens, UniProt Q06124); assay: Inhibition of SHP2 using OMFP as substrate after 3 mins; summary of the method: as §3
# T3 sequence (Q06124 whole entry): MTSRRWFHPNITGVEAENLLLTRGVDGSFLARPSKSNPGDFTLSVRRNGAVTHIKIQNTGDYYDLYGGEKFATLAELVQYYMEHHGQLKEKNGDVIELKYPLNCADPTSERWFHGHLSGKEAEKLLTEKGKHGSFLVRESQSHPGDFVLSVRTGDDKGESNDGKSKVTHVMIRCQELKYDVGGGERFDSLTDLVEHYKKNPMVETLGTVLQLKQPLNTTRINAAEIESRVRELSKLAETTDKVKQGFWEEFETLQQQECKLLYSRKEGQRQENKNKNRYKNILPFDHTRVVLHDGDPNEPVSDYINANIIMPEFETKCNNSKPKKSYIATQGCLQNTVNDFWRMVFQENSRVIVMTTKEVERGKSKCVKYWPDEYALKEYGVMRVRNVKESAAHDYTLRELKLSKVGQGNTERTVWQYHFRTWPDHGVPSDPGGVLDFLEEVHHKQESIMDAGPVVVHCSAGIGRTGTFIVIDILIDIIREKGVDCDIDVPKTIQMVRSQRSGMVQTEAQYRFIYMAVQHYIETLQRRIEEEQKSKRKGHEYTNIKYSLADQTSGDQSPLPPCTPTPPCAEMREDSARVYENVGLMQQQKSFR
# [20] = molecular target: T4, Tyrosine-protein phosphatase non-receptor type 2 (Homo sapiens, UniProt P17706); assay: Inhibition of TCPTP after 3 mins; summary of the method: as §3
# T4 sequence (P17706 whole entry): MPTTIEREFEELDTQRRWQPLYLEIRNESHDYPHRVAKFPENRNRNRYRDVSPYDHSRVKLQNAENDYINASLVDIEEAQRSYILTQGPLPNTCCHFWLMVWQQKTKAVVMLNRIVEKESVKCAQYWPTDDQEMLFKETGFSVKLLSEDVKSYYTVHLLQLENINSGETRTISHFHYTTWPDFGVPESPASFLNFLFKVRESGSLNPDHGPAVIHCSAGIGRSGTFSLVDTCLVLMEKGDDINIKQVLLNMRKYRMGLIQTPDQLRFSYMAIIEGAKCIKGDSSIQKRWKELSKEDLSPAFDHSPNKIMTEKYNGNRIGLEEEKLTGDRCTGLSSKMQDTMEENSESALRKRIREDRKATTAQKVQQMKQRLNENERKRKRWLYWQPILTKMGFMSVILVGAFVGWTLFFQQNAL
# Mus musculus [21] = assay: Antidyslipidemic activity in C57BL/Ks db/db mouse assessed as reduction of total cholesterol level at 25 mg/kg, po after 2 weeks (reference value: 9.8 +/- 0.7 mmol/L); assay type: functional
# Homo sapiens [22] = species: Homo sapiens; assay: Selectivity ratio of IC50 for LAR to IC50 for GST-tagged human recombinant PTB1B
# Mus musculus [23] = assay: Antidyslipidemic activity in C57BL/Ks db/db mouse assessed as reduction of triacylglycerol level at 25 mg/kg, po after 6 weeks (reference value: 1.56 +/- 0.17 mmol/L); assay type: functional
# Mus musculus [24] = assay: Antihyperglycemic activity in C57BL/Ks db/db mouse assessed as reduction of glycosylated hemoglobin level using HbA1c reagent at 25 mg/kg, po after 2 to 6 weeks relative to control; assay type: functional; design: scale not given: the % may be the effect or the level left; summary of the method: as §1
smiles,measurement,setting,value
Oc1cc(Br)c(Cc2cc(O)c(O)c(Br)c2Br)cc1O,inhibition,[1],40.5%
COc1ccc(C(=O)c2ccc(OC)c(OC)c2)cc1OC,inhibition,[1],2.72%
COc1cc(C(=O)c2c(Br)c(Br)c(OC)c(OC)c2Br)c(Br)c(Br)c1OC,IC50,[2],3260 nM
same,inhibition,[1],69.8%
same,inhibition,[3],50.6%
O=C(c1cc(O)c(O)c(Br)c1Br)c1cc(O)c(O)c(Br)c1Br,inhibition,[1],20.3%
Oc1ccc(Cc2cc(O)c(O)cc2Br)cc1O,inhibition,[1],12.2%
COc1cc(Br)c(C(=O)c2cc(OC)c(OC)cc2Br)cc1OC,inhibition,[1],33.6%
O=C(c1cc(O)c(O)cc1Br)c1cc(O)c(O)c(Br)c1Br,inhibition,[1],42.7%
COc1cc(Br)c(Cc2cc(OC)c(OC)cc2Br)cc1OC,inhibition,[1],33.6%
O=C(c1ccc(O)c(O)c1)c1ccc(O)c(O)c1,inhibition,[1],13.5%
COc1c(Br)c(Br)c(Cc2c(Br)c(Br)c(OC)c(OC)c2Br)c(Br)c1OC,inhibition,[1],96.9%
same,inhibition,[3],37.9%
COc1cc(Br)c(C(=O)c2cc(OC)c(OC)c(Br)c2Br)cc1OC,inhibition,[1],37.5%
COc1ccc(Cc2ccc(OC)c(OC)c2)cc1OC,inhibition,[1],38.4%
Oc1cc(Cc2cc(O)c(O)c(Br)c2Br)c(Br)c(Br)c1O,IC50,[2],2420 nM
same,inhibition,[1],91.3%
same,inhibition,[3],38.9%
CN(CCOc1ccc(CC2SC(=O)NC2=O)cc1)c1ccccn1 (stereo unspecified) [ROSIGLITAZONE],Activity,Mus musculus [4],7.7 mmol/L
same,Activity,Mus musculus [5],2.56%
same,Activity,Mus musculus [6],1.29 mmol/L
same,Activity,Mus musculus [7],6.5 mmol/L
same,Activity,Mus musculus [8],1.06 mmol/L
same,Activity,Mus musculus [9],48.4%
COc1cc(Cc2c(Br)c(Br)c(OC)c(OC)c2Br)c(Br)c(Br)c1OC,inhibition,[1],98.7%
same,inhibition,[3],49.3%
Oc1cc(Br)c(Cc2cc(O)c(O)cc2Br)cc1O,inhibition,[1],20.9%
COc1c(Br)c(Br)c(C(=O)c2c(Br)c(Br)c(OC)c(OC)c2Br)c(Br)c1OC,IC50,[2],2020 nM
same,inhibition,[1],105%
same,inhibition,[3],47.8%
O=C(c1cc(O)c(O)cc1Br)c1cc(O)c(O)cc1Br,inhibition,[1],8.74%
O=C(c1ccc(O)c(O)c1)c1cc(O)c(O)cc1Br,inhibition,[1],11.2%
O=C(c1c(Br)c(O)c(O)c(Br)c1Br)c1c(Br)c(O)c(O)c(Br)c1Br,inhibition,[1],78.6%
same,inhibition,[3],29.2%
COc1cc(C(=O)c2cc(OC)c(OC)c(Br)c2Br)c(Br)c(Br)c1OC,inhibition,[1],21.4%
COc1ccc(C(=O)c2cc(OC)c(OC)cc2Br)cc1OC,inhibition,[1],13%
COc1cc(Br)c(Cc2cc(OC)c(OC)c(Br)c2Br)cc1OC,inhibition,[1],52.5%
same,inhibition,[3],40.2%
Oc1cc(Cc2c(Br)c(O)c(O)c(Br)c2Br)c(Br)c(Br)c1O,inhibition,[1],92.3%
same,inhibition,[3],45.3%
COc1cc(Cc2cc(OC)c(OC)c(Br)c2Br)c(Br)c(Br)c1OC,inhibition,[1],60.4%
same,inhibition,[3],28.9%
O=C(c1cc(O)c(O)c(Br)c1Br)c1c(Br)c(O)c(O)c(Br)c1Br,IC50,[2],2450 nM
same,inhibition,[1],95.1%
same,inhibition,[3],72.1%
COc1ccc(Cc2cc(OC)c(OC)cc2Br)cc1OC,inhibition,[1],14.4%
Oc1ccc(Cc2ccc(O)c(O)c2)cc1O,inhibition,[1],9.27%
Oc1c(O)c(Br)c(Cc2c(Br)c(O)c(O)c(Br)c2Br)c(Br)c1Br,IC50,[10],> 50000 nM
same,Activity,Mus musculus [11],33.5%
same,Activity,Mus musculus [4],8.4 mmol/L
same,Activity,Mus musculus [5],3.05%
same,Activity,Mus musculus [12],Non-toxic
same,IC50,[2],680 nM
same,Activity,Mus musculus [13],9.1 mmol/L
same,Activity,Mus musculus [14],1.2 mmol/L
same,Ratio IC50,Homo sapiens [15],> 70
same,inhibition,[1],101%
same,IC50,[16],> 50000 nM
same,Ratio IC50,Homo sapiens [17],> 70
same,Ratio IC50,Homo sapiens [18],> 70
same,IC50,[19],> 50000 nM
same,Activity,Mus musculus [6],1.51 mmol/L
same,IC50,[20],> 50000 nM
same,inhibition,[3],86.7%
same,Activity,Mus musculus [7],7.1 mmol/L
same,Activity,Mus musculus [21],8.3 mmol/L
same,Ratio IC50,Homo sapiens [22],> 70
same,Activity,Mus musculus [23],1.45 mmol/L
same,Activity,Mus musculus [24],3.05%
same,Activity,Mus musculus [8],1.28 mmol/L
same,Activity,Mus musculus [9],40.4%

# From ChEMBL document CHEMBL2016568, “Bromophenols as inhibitors of protein tyrosine phosphatase 1B with antidiabetic properties” (Bioorg Med Chem Lett, 2012)
